Assay results as given in article PMC7775634 (Cell reports, 2020).
Changes are numbered by the printed parent chain. Numbers in names are those of the source. One block for each molecule: values may come before it. Ends that are not written are not given here. * marks the point of attachment. Biotin = O=C1N[C@H]2[C@H](CS[C@H]2CCCCC(=O)*)N1; Rhodamine = not defined here

Key:
[1] = test system: Cdc15 phosphostate in cells; settings: FK506-treated cells; ref Martín-García et al., 2018; cited from earlier work
Imp2 F-BAR domain = test: In vitro binding assay; parameters: species or system S. pombe; settings: biotin-labeled peptide; streptavidin pull down; SDS-PAGE, Coomassie
Procedure, shortened: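 Biotinylated test peptide (0.10 μM) and purified F-BAR domain (0.05 μM) were mixed with streptavidin resin. Incubation was 1 h at 4°C in 50 mM Tris pH 7.4, 250 mM NaCl, 0.1% NP-40. Resin was washed thoroughly. Bound protein was resolved by SDS-PAGE and stained with Coomassie blue.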

[2] = biological target: T1, Cdc15 F-BAR domain (E30K E152K) (Schizosaccharomyces pombe, UniProt Q09822, E152K/E30K); test: Isothermal titration calorimetry; type: binding, S. pombe
T1 sequence (Q09822 19-312 E30K/E152K): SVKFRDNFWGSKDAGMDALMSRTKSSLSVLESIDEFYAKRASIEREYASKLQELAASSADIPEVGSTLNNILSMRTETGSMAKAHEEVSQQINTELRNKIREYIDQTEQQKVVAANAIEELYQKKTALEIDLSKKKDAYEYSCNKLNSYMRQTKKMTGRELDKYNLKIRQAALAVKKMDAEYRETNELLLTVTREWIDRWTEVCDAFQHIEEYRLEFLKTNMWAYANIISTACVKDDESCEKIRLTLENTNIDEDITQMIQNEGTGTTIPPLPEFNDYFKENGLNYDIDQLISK

Cdc15 F-BAR domain = test: Binding between purified Cdc15 F-BAR domain and recombinant CN; parameters: species or system S. pombe
[3] = phosphorylated; ref Bhattacharjee et al., 2020; cited from earlier work
[4] = biological target: T2, GFP-Cdc15 F-BAR domain (residues 19-312) (S. pombe, UniProt Q09822 19-312); test: recruitment to giant unilamellar vesicles, fluorescence microscopy
T2 sequence (looked up): T1 sequence (Q09822 19-312 E30K/E152K) with K12E, K134E

Molecule: C=CC[C@@H]1/C=C(\C)C[C@H](C)C[C@H](OC)[C@H]2O[C@@](O)(C(=O)C(=O)N3CCCC[C@H]3C(=O)O[C@H](/C(C)=C/[C@@H]3CC[C@@H](O)[C@H](OC)C3)[C@H](C)[C@@H](O)CC1=O)[C@H](C)C[C@@H]2OC [FK506]
Cdc15 phosphostate [1]: Cdc15 phosphostate changes

interaction with Imp2 F-BAR domain (Imp2 F-BAR domain): did not interact
Molecule: Cdc12 peptide (residues 20–40): Cdc12 (residues 20–40) peptide synthesized with an N-terminal biotin modification, used for binding assays (Biotin-TPTPSARRTIGPRAPKSKTTY)

Molecule: TPTPSARRTIGPRAPKSKTTY [Cdc12 peptide]
Kd [2]: 5 µM

binding to purified Cdc15 F-BAR domain (Cdc15 F-BAR domain): did not detect binding
Molecule: recombinant CN: Calcineurin produced by co-expressing Ppb1 as a 6xHis fusion (catalytic subunit), Cnb1 (regulatory subunit), and Cam1 (calmodulin)

B1: Cdc15 (E30K E152K): Full-length FLAG-Cdc15 (E30K E152K) co-expressed with kinase Pom1 (protein, UniProt Q09822 1-927, looked up, variant E30K E152K)
chain: MEVNGVSQSEAAPYVTKSSVKFRDNFWGSKDAGMDALMSRTKSSLSVLESIDEFYAKRASIEREYASKLQELAASSADIPEVGSTLNNILSMRTETGSMAKAHEEVSQQINTELRNKIREYIDQTEQQKVVAANAIEELYQKKTALEIDLSKKKDAYEYSCNKLNSYMRQTKKMTGRELDKYNLKIRQAALAVKKMDAEYRETNELLLTVTREWIDRWTEVCDAFQHIEEYRLEFLKTNMWAYANIISTACVKDDESCEKIRLTLENTNIDEDITQMIQNEGTGTTIPPLPEFNDYFKENGLNYDIDQLISKAPSYPYSSSRPSASASLASSPTRSAFRPKTSETVSSEVVSSPPTSPLHSPVKPVSNEQVEQVTEVELSIPVPSIQEAESQKPVLTGSSMRRPSVTSPTFEVAARPLTSMDVRSSHNAETEVQAIPAATDISPEVKEGKNSENAITKDNDDIILSSQLQPTATGSRSSRLSFSRHGHGSQTSLGSIKRKSIMERMGRPTSPFMGSSFSNMGSRSTSPTKEGFASNQHATGASVQSDELEDIDPRANVVLNVGPNMLSVGEAPVESTSKEEDKDVPDPIANAMAELSSSMRRRQSTSVDDEAPVSLSKTSSSTRLNGLGYHSRNTSIASDIDGVPKKSTLGAPPAAHTSAQMQRMSNSFASQTKQVFGEQRTENSARESLRHSRSNMSRSPSPMLSRRSSTLRPSFERSASSLSVRQSDVVSPAPSTRARGQSVSGQQRPSSSMSLYGEYNKSQPQLSMQRSVSPNPLGPNRRSSSVLQSQKSTSSNTSNRNNGGYSGSRPSSEMGHRYGSMSGRSMRQVSQRSTSRARSPEPTNRNSVQSKNVDPRATFTAEGEPILGYVIALYDYQAQIPEEISFQKGDTLMVLRTQEDGWWDGEIINVPNSKRGLFPSNFVQTV
modifications: full-length FLAG tag
membrane binding [3]: did not bind membrane

binding result [4]: binds
B2: Rhodamine-Cdc12(aa20-40) peptide (peptide)
peptide: Rhodamine-TPTPSARRTIGPRAPKSKTTY
modifications: reading uncertain
